≈ marks a conversion by molar mass, not a printed value.
tested on: Staphylococcus aureus; assay: Antibacterial activity against methicillin-resistant Staphylococcus aureus S17 measured after overnight incubation by broth double-dilution method; assay type: functional; settings: not given
In short: (§1)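 MIC by broth double-dilution in liquid Mueller-Hinton medium. Values are reported in µg/mL.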

Structure (SMILES) | MIC [µg/mL]
O=c1c2ccccc2sn1-c1ccc(Cl)cc1 | 1 (≈ 3.82 µM)

tested on: Staphylococcus aureus; assay: Antibacterial activity against methicillin-resistant Staphylococcus aureus NRS77 measured after overnight incubation by broth double-dilution method; assay type: functional; settings: not given; in short: as §1

Structure (SMILES) | MIC [µg/mL]
O=c1c2ccccc2sn1-c1ccc(Cl)cc1 | 3.9 (≈ 14.9 µM)

tested on: Staphylococcus aureus; assay: Antibacterial activity against methicillin-resistant Staphylococcus aureus C16 measured after overnight incubation by broth double-dilution method; assay type: functional; settings: not given; in short: as §1

Structure (SMILES) | MIC [µg/mL]
O=c1c2ccccc2sn1-c1ccc(Cl)cc1 | 3.9 (≈ 14.9 µM)

tested on: Staphylococcus aureus; assay: Antibacterial activity against methicillin-resistant Staphylococcus aureus C2 measured after overnight incubation by broth double-dilution method; assay type: functional; settings: not given; in short: as §1

Structure (SMILES) | MIC [µg/mL]
O=c1c2ccccc2sn1-c1ccc(Cl)cc1 | 1 (≈ 3.82 µM)

tested on: Staphylococcus aureus; assay: Antibacterial activity against methicillin-resistant Staphylococcus aureus G6 measured after overnight incubation by broth double-dilution method; assay type: functional; settings: not given; in short: as §1

Structure (SMILES) | MIC [µg/mL]
O=c1c2ccccc2sn1-c1ccc(Cl)cc1 | 2 (≈ 7.64 µM)

tested on: Enterococcus; assay: Antibacterial activity against Vancomycin-resistant Enterococcus measured after overnight incubation by broth double-dilution method; assay type: functional; settings: not given; in short: as §1

Structure (SMILES) | MIC [µg/mL]
O=c1c2ccccc2sn1-c1ccc(Cl)cc1 | 0.5 (≈ 1.91 µM)

tested on: Mycolicibacterium smegmatis; assay: Antibacterial activity against Mycobacterium smegmatis MC2-155 measured after overnight incubation by broth double-dilution method; assay type: functional; settings: str. MC2 155; in short: as §1

Structure (SMILES) | MIC [µg/mL]
O=c1c2ccccc2sn1-c1ccc(Cl)cc1 | 3.9 (≈ 14.9 µM)

tested on: Staphylococcus aureus; assay: Antibacterial activity against methicillin-sensitive Staphylococcus aureus ATCC 6538 measured after overnight incubation by broth double-dilution method; assay type: functional; settings: not given; in short: as §1

Structure (SMILES) | MIC [µg/mL]
O=c1c2ccccc2sn1-c1ccc(Cl)cc1 | 3.9 (≈ 14.9 µM)

tested on: Staphylococcus aureus; assay: Antibacterial activity against methicillin-resistant Staphylococcus aureus G1 measured after overnight incubation by broth double-dilution method; assay type: functional; settings: not given; in short: as §1

Structure (SMILES) | MIC [µg/mL]
O=c1c2ccccc2sn1-c1ccc(Cl)cc1 | 2 (≈ 7.64 µM)

tested on: Staphylococcus aureus; assay: Antibacterial activity against methicillin-resistant Staphylococcus aureus G12 measured after overnight incubation by broth double-dilution method; assay type: functional; settings: not given; in short: as §1

Structure (SMILES) | MIC [µg/mL]
O=c1c2ccccc2sn1-c1ccc(Cl)cc1 | 2 (≈ 7.64 µM)

tested on: Staphylococcus aureus; assay: Antibacterial activity against methicillin-resistant Staphylococcus aureus USA300 measured after overnight incubation by broth double-dilution method; assay type: functional; settings: not given; in short: as §1

Structure (SMILES) | MIC [µg/mL]
O=c1c2ccccc2sn1-c1ccc(Cl)cc1 | 3.9 (≈ 14.9 µM)

tested on: Staphylococcus aureus; assay: Antibacterial activity against methicillin-resistant Staphylococcus aureus BRS3 measured after overnight incubation by broth double-dilution method; assay type: functional; settings: not given; in short: as §1

Structure (SMILES) | MIC [µg/mL]
O=c1c2ccccc2sn1-c1ccc(Cl)cc1 | 3.9 (≈ 14.9 µM)

tested on: Staphylococcus aureus; assay: Antibacterial activity against methicillin-resistant Staphylococcus aureus C1 measured after overnight incubation by broth double-dilution method; assay type: functional; settings: not given; in short: as §1

Structure (SMILES) | MIC [µg/mL]
O=c1c2ccccc2sn1-c1ccc(Cl)cc1 | 2 (≈ 7.64 µM)

tested on: Staphylococcus aureus; assay: Antibacterial activity against methicillin-sensitive Staphylococcus aureus ATCC 25923 measured after overnight incubation by broth double-dilution method; assay type: functional; settings: not given; in short: as §1

Structure (SMILES) | MIC [µg/mL]
O=c1c2ccccc2sn1-c1ccc(Cl)cc1 | 2 (≈ 7.64 µM)

tested on: Staphylococcus aureus; assay: Antibacterial activity against methicillin-resistant Staphylococcus aureus S22 measured after overnight incubation by broth double-dilution method; assay type: functional; settings: not given; in short: as §1

Structure (SMILES) | MIC [µg/mL]
O=c1c2ccccc2sn1-c1ccc(Cl)cc1 | 2 (≈ 7.64 µM)

tested on: Staphylococcus epidermidis; assay: Antibacterial activity against Staphylococcus epidermidis ATCC 35984 measured after overnight incubation by broth double-dilution method; assay type: functional; settings: RP62A
In short: (§2)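 MIC by broth double-dilution in Mueller-Hinton medium. Re-testing at the time-kill inoculum used 1×10^6 CFU/mL.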

Structure (SMILES) | MIC [µg/mL]
O=c1c2ccccc2sn1-c1ccc(Cl)cc1 | 1 (≈ 3.82 µM)

tested on: Enterococcus faecalis; assay: Antibacterial activity against Enterococcus faecalis ATCC 29212 measured after overnight incubation by broth double-dilution method; assay type: functional; settings: not given; in short: as §2

Structure (SMILES) | MIC [µg/mL]
O=c1c2ccccc2sn1-c1ccc(Cl)cc1 | 62.5 (≈ 239 µM)

tested on: Staphylococcus aureus; assay: Antibacterial activity against methicillin-resistant Staphylococcus aureus C19 measured after overnight incubation by broth double-dilution method; assay type: functional; settings: not given; in short: as §1

Structure (SMILES) | MIC [µg/mL]
O=c1c2ccccc2sn1-c1ccc(Cl)cc1 | 1 (≈ 3.82 µM)

tested on: Staphylococcus aureus; assay: Antibacterial activity against methicillin-resistant Staphylococcus aureus USA600 measured after overnight incubation by broth double-dilution method; assay type: functional; settings: not given; in short: as §1

Structure (SMILES) | MIC [µg/mL]
O=c1c2ccccc2sn1-c1ccc(Cl)cc1 | 2 (≈ 7.64 µM)

tested on: Staphylococcus aureus; assay: Antibacterial activity against methicillin-resistant Staphylococcus aureus C7 measured after overnight incubation by broth double-dilution method; assay type: functional; settings: not given; in short: as §1

Structure (SMILES) | MIC [µg/mL]
O=c1c2ccccc2sn1-c1ccc(Cl)cc1 | 1 (≈ 3.82 µM)

tested on: Staphylococcus aureus; assay: Antibacterial activity against methicillin-resistant Staphylococcus aureus NRS51 measured after overnight incubation by broth double-dilution method; assay type: functional; settings: not given; in short: as §1

Structure (SMILES) | MIC [µg/mL]
O=c1c2ccccc2sn1-c1ccc(Cl)cc1 | 3.9 (≈ 14.9 µM)

tested on: Staphylococcus aureus; assay: Antibacterial activity against methicillin-resistant Staphylococcus aureus S24 measured after overnight incubation by broth double-dilution method; assay type: functional; settings: not given; in short: as §1

Structure (SMILES) | MIC [µg/mL]
O=c1c2ccccc2sn1-c1ccc(Cl)cc1 | 1 (≈ 3.82 µM)

tested on: Listeria monocytogenes; assay: Antibacterial activity against Listeria monocytogenes ATCC 19115 measured after overnight incubation by broth double-dilution method; assay type: functional; settings: not given; in short: as §2

Structure (SMILES) | MIC [µg/mL]
O=c1c2ccccc2sn1-c1ccc(Cl)cc1 | 1 (≈ 3.82 µM)

tested on: Staphylococcus aureus; assay: Antibacterial activity against methicillin-resistant Staphylococcus aureus USA100 measured after overnight incubation by broth double-dilution method; assay type: functional; settings: not given; in short: as §1

Structure (SMILES) | MIC [µg/mL]
O=c1c2ccccc2sn1-c1ccc(Cl)cc1 | 2 (≈ 7.64 µM)

tested on: Staphylococcus aureus; assay: Antibacterial activity against methicillin-sensitive Staphylococcus aureus ATCC 29213 measured after overnight incubation by broth double-dilution method; assay type: functional; settings: not given; in short: as §1

Structure (SMILES) | MIC [µg/mL]
O=c1c2ccccc2sn1-c1ccc(Cl)cc1 | 2 (≈ 7.64 µM)

tested on: Staphylococcus aureus; assay: Antibacterial activity against methicillin-resistant Staphylococcus aureus 1 measured after overnight incubation by broth double-dilution method; assay type: functional; settings: not given; in short: as §1

Structure (SMILES) | MIC [µg/mL]
O=c1c2ccccc2sn1-c1ccc(Cl)cc1 | 1 (≈ 3.82 µM)

tested on: Staphylococcus aureus; assay: Antibacterial activity against methicillin-resistant Staphylococcus aureus C14 measured after overnight incubation by broth double-dilution method; assay type: functional; settings: not given; in short: as §1

Structure (SMILES) | MIC [µg/mL]
O=c1c2ccccc2sn1-c1ccc(Cl)cc1 | 3.9 (≈ 14.9 µM)

tested on: Staphylococcus aureus; assay: Antibacterial activity against methicillin-resistant Staphylococcus aureus ATCC 33591 measured after overnight incubation by broth double-dilution method; assay type: functional; settings: not given; in short: as §1

Structure (SMILES) | MIC [µg/mL]
O=c1c2ccccc2sn1-c1ccc(Cl)cc1 | 1 (≈ 3.82 µM)

tested on: Staphylococcus aureus; assay: Antibacterial activity against methicillin-resistant Staphylococcus aureus G14 measured after overnight incubation by broth double-dilution method; assay type: functional; settings: not given; in short: as §1

Structure (SMILES) | MIC [µg/mL]
O=c1c2ccccc2sn1-c1ccc(Cl)cc1 | 1 (≈ 3.82 µM)

tested on: Staphylococcus aureus; assay: Antibacterial activity against methicillin-resistant Staphylococcus aureus USA200 measured after overnight incubation by broth double-dilution method; assay type: functional; settings: not given; in short: as §1

Structure (SMILES) | MIC [µg/mL]
O=c1c2ccccc2sn1-c1ccc(Cl)cc1 | 2 (≈ 7.64 µM)

tested on: Staphylococcus aureus; assay: Antibacterial activity against methicillin-resistant Staphylococcus aureus S14 measured after overnight incubation by broth double-dilution method; assay type: functional; settings: not given; in short: as §1

Structure (SMILES) | MIC [µg/mL]
O=c1c2ccccc2sn1-c1ccc(Cl)cc1 | ≤ 0.25

tested on: Staphylococcus aureus; assay: Antibacterial activity against methicillin-resistant Staphylococcus aureus 2 measured after overnight incubation by broth double-dilution method; assay type: functional; settings: not given; in short: as §1

Structure (SMILES) | MIC [µg/mL]
O=c1c2ccccc2sn1-c1ccc(Cl)cc1 | 1 (≈ 3.82 µM)

tested on: Enterococcus faecium; assay: Antibacterial activity against Enterococcus faecium BM4105-RF measured after overnight incubation by broth double-dilution method; assay type: functional; settings: not given; in short: as §1

Structure (SMILES) | MIC [µg/mL]
O=c1c2ccccc2sn1-c1ccc(Cl)cc1 | 31.3 (≈ 120 µM)

tested on: Staphylococcus aureus; assay: Antibacterial activity against methicillin-resistant Staphylococcus aureus NRS4 measured after overnight incubation by broth double-dilution method; assay type: functional; settings: not given; in short: as §1

Structure (SMILES) | MIC [µg/mL]
O=c1c2ccccc2sn1-c1ccc(Cl)cc1 | 3.9 (≈ 14.9 µM)

tested on: Enterococcus faecalis; assay: Antibacterial activity against Enterococcus faecalis ATCC 49533 measured after overnight incubation by broth double-dilution method; assay type: functional; settings: not given; in short: as §2

Structure (SMILES) | MIC [µg/mL]
O=c1c2ccccc2sn1-c1ccc(Cl)cc1 | > 125

From ChEMBL document CHEMBL3864121, “Development of ebsulfur analogues as potent antibacterials against methicillin-resistant Staphylococcus aureus” (Bioorg Med Chem, 2016)
